Measured values collected from several papers.
Each line is one published result; the experiments were not run side by side.
Target: Serine/threonine-protein kinase D2 (PRKD2, Homo sapiens, UniProt Q9BZL6)
Residues used in one study (Q9BZL6 1-878): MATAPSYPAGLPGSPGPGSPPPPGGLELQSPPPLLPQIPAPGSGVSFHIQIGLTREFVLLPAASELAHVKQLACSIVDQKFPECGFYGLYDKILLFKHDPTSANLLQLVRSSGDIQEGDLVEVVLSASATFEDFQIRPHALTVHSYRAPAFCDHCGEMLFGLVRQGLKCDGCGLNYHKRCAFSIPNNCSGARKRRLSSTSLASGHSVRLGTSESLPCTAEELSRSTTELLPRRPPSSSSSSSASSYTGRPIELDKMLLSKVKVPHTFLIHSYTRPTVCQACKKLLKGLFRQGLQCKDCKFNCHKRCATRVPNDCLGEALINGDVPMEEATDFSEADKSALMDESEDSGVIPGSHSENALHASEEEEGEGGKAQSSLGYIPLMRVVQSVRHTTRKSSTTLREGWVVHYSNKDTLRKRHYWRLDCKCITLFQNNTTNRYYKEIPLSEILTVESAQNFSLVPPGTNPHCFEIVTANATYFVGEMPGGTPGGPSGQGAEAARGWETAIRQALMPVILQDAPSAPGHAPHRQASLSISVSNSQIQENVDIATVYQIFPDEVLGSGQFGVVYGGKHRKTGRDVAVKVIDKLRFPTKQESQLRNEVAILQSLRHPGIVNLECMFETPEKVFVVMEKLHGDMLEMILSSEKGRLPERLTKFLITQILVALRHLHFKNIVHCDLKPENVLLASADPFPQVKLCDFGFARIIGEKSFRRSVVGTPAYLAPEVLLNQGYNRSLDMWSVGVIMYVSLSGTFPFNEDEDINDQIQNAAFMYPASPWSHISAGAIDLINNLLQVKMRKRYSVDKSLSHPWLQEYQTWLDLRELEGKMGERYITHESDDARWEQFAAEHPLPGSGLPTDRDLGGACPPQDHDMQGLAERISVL

| Compound | observed | mode | method | tested at | endpoint | value |
| --- | --- | --- | --- | --- | --- | --- |
| c1ccc(CNc2nc(N3CCOc4ccccc43)nc3c2CCCC3)cc1 | target engagement in cells | inhibitor | chemoproteomics | 20 mM | inhibition | -7.2% |
| CCCS(=O)(=O)Nc1ccc(F)c(C(=O)c2c[nH]c3ncc(-c4ccc(Cl)cc4)cc23)c1F | enzyme activity | inhibitor |  | 1 µM | inhibition | < 10% |
| CCCOc1ccc(OC)c(F)c1C(=O)c1ccc(C(=O)N[C@@H]2CNC[C@H]2NC(=O)c2ccc3[nH]ncc3c2)cc1 | enzyme activity | inhibitor |  | 10 µM | remaining activity | 48% |
| Cn1c2c(c3ccc(Cl)c(Cl)c31)C(C#N)C1(CCN(C(=O)OC(C)(C)C)CC1)NC2=O (racemic) | thermal stability |  | DSF | 10 µM | ΔTm | 0 °C |
| COc1cc2ncnc(Nc3ccc(Oc4ccccc4)c(C)c3C)c2cc1OC | enzyme activity | inhibitor |  | 1 µM | inhibition | 2% |
| Cn1nc(C(=O)NCc2ccc(C(=O)O)cc2)cc1-c1ccc2[nH]ccc2c1 | cell-free assay |  | competition with immobilised ligand | 0.1 µM | remaining binding | 100% |
| CCOc1cc(-c2nncn2C)ccc1Nc1ncc2cc(C)nc(NCC(C)(C)C)c2n1 | enzyme activity | inhibitor | FRET | 1 µM | inhibition | < 15% |
| Cc1c(NC(=O)c2cc(C(N)=O)nc3cc(F)ccc23)c(C(F)(F)F)nn1Cc1ccc(C(C)(C)C)cc1 | cell-free assay |  | competition with immobilised ligand | 1 µM | remaining binding | 100% |
| N#CC1c2c([nH]c3c(Cl)c(Cl)ccc23)C(=O)NC12CCCCC2 (racemic) | thermal stability |  | DSF | 10 µM | ΔTm | 0.1 °C |
| CCN(CC)CCNC(=O)c1c(C)[nH]c(/C=C2\C(=O)Nc3ccc(F)cc32)c1C | enzyme activity | inhibitor |  | 10 µM | inhibition | 88% |
| O=C1Nc2ccc(Cl)cc2C1=Cc1cc(Cl)c(O)c(Cl)c1 | cell-free assay |  |  | 0.5 µM | remaining signal | 95.5% |
| CC(=O)Nc1c(C(C)=O)c(=O)n(C)c2nc(-c3ccc(Cl)cc3Cl)c(-c3ccc(Cl)cc3)cc12 | cell-free assay |  | competition with immobilised ligand | 1 µM | remaining binding | 100% |
| COc1cc(Cl)c(C(=O)N[C@@H](CN[C@H]2CC[C@@H](N)CC2)Cc2ccc(C#N)cc2)cc1-c1ccc(CN[C@H](C)c2ccc(C)cc2)o1 | enzyme activity | inhibitor |  | 1 µM | remaining activity | 109% |
| CC(C)(C)c1nc2c(s1)c1nc(N)ncc1c1ccc(NS(=O)(=O)c3c(F)cccc3F)c(F)c12 | enzyme activity | inhibitor | radiometric | 1 µM | remaining activity | 79% |
| Cn1c2c(c3ccc(Cl)c(Cl)c31)C(C#N)C(C)(C)NC2=O (stereo not shown) | thermal stability |  | DSF | 10 µM | ΔTm | 0.2 °C |
| CC/C(=N\NC(=O)NCc1cccc(O)c1)c1ccc(O)c(C)c1O | enzyme activity | inhibitor |  | 0.1 µM | inhibition | -11.5% |
| Nc1cnc(N2CCc3cc(S(=O)(=O)Nc4c(F)cc(Cl)cc4F)cc(N4CCCC4=O)c32)nc1 | cell-free assay |  | competition with immobilised ligand | 1 µM | remaining binding | 100% |

| Compound | observed | mode | method | tested at | endpoint | value |
| --- | --- | --- | --- | --- | --- | --- |
| Cn1cnc(Br)c1C1=CN(c2ncnc3[nH]cnc23)CCS1 | enzyme activity | inhibitor | radiometric | 50 nM | inhibition | 19.1% |
| CCN(CC)c1ccc(C2=NNC(=O)CC2C)cc1[N+](=O)[O-] (stereo not shown) | enzyme activity | inhibitor |  | 10 µM | remaining activity | 106% |
| Cn1c2c(c3ccc(Cl)c(Cl)c31)C(C#N)C1(CCCCC1)NC2=O (racemic) | thermal stability |  | DSF | 10 µM | ΔTm | 0.1 °C |
| N#CCCc1ccc2c(c1)-c1[nH]c3ccc([N+](=O)[O-])cc3c1CC(=O)N2 | cell-free assay |  |  | 0.5 µM | remaining signal | 94.2% |
| CNC(=O)c1cc(Oc2ccc(NC(=O)Nc3ccc(Cl)c(C(F)(F)F)c3)cc2)ccn1 | enzyme activity | inhibitor |  | 10 µM | inhibition | 15% |
| Cn1nc(C(F)(F)F)cc1-c1cnc(N2CCc3cc(S(=O)(=O)Nc4c(F)cc(Cl)cc4F)cc(N4CCCC4=O)c32)nc1 | cell-free assay |  | competition with immobilised ligand | 1 µM | remaining binding | 95% |
| CCN1CCC2(CC1)NC(=O)c1c(c3ccc(Cl)c(Cl)c3n1C)C2C#N (racemic) | thermal stability |  | DSF | 10 µM | ΔTm | 0.6 °C |
| Cc1cnc(NC2CCOCC2)nc1-n1cnc(C(=O)NC(CN)c2cc(F)cc(Cl)c2)c1 (stereo not shown) | enzyme activity | inhibitor | radiometric | 1 µM | remaining activity | 5% |
| Cc1ccc(Nc2nccc(N(C)c3ccc4c(C)n(C)nc4c3)n2)cc1S(N)(=O)=O | enzyme activity | inhibitor |  | 10 µM | inhibition | 15% |
| Cn1cncc1C1=CN(c2ncnc3[nH]cnc23)CCS1 | enzyme activity | inhibitor | radiometric | 2 µM | inhibition | 93.1% |
| Cc1ccc(C(=O)NCc2ccsc2)cc1C#Cc1cn(C(C)C)c2ncnc(N)c12 | enzyme activity | inhibitor |  | 1 µM | activity vs control | 71% |
| CCCCN(CCCC)C(=O)CN1C[C@H](c2cc(OC)c3c(c2)OCO3)[C@@H](C(=O)O)[C@@H]1CC(C)(C)CCC | cell-free assay |  | competition with immobilised ligand | 1 µM | remaining binding | 100% |
| CC1(C)NC(=O)c2[nH]c3c(Cl)c(Cl)ccc3c2C1C#N (stereo not shown) | thermal stability |  | DSF | 10 µM | ΔTm | -0.1 °C |
| CC(C)CC(=O)N1CCc2nc(-c3ccc(Br)cc3)nc(N(C)Cc3ccccc3)c2C1 | cell-free assay |  | competition with immobilised ligand | 0.1 µM | remaining binding | 100% |
| CCCCNc1ncc2c(-c3ccc(F)cc3)nn(C[C@H]3CC[C@H](N)CC3)c2n1 | target engagement in cells | inhibitor | chemoproteomics | 20 mM | inhibition | 28.3% |
| C[C@@]1(Cc2ccc(C#N)cc2)C(=O)N(c2cc(Cl)cc(Cl)c2)c2ncc(C(=O)NC3(c4nc(C5CCC5)no4)CC3)n21 | cell-free assay |  | competition with immobilised ligand | 1 µM | remaining binding | 100% |
| Cc1sc(C(=O)NC2COC2)cc1-n1cc(NC(=O)Nc2c(F)cccc2Cl)cn1 | enzyme activity | inhibitor |  | 10 µM | remaining activity | 95.7% |
